According to ChEMBL document CHEMBL5346888, “Insight into non-nucleoside triazole-based systems as viral polymerases inhibitors” (Eur J Med Chem, 2023):

Tests used:
SARS-CoV-2 = assay: Antiviral activity against SARS-CoV-2 infected in African green monkey Vero E6 cells assessed as inhibition of virus growth; format: functional, organism-based; settings: Severe acute respiratory syndrome coronavirus 2, Vero C1008
[1] = Selectivity index, ratio of CC50 for cytotoxicity against African green monkey Vero E6 cells assessed as reduction in cell viability to EC50 for antiviral activity against SARS-CoV-2 infected in African green monkey Vero E6 cells assessed as inhibition of virus growth; format: toxicity, cell-based, Vero C1008; settings: read-out: Ratio CC50/EC50
[2] = target: Hepatitis C virus NS5B RNA-dependent RNA polymerase (Hepatitis C virus, UniProt Q8JXU8); assay: Inhibition of Hepatitis C virus NS5B polymerase; set-up: species or system Hepacivirus hominis
Sequence of Hepatitis C virus NS5B RNA-dependent RNA polymerase (Q8JXU8 whole entry): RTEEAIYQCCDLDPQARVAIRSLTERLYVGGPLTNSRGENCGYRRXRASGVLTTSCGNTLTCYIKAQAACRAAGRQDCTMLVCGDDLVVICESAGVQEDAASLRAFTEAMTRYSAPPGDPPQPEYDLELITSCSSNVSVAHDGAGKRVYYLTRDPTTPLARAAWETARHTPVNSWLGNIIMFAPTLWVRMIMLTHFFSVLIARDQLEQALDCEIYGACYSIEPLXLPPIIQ

CYP2D6 = CYP2D6 (Homo sapiens, UniProt P10635); assay: Inhibition of CYP2D6 (unknown origin); format: ADME
Sequence of CYP2D6 (P10635 whole entry): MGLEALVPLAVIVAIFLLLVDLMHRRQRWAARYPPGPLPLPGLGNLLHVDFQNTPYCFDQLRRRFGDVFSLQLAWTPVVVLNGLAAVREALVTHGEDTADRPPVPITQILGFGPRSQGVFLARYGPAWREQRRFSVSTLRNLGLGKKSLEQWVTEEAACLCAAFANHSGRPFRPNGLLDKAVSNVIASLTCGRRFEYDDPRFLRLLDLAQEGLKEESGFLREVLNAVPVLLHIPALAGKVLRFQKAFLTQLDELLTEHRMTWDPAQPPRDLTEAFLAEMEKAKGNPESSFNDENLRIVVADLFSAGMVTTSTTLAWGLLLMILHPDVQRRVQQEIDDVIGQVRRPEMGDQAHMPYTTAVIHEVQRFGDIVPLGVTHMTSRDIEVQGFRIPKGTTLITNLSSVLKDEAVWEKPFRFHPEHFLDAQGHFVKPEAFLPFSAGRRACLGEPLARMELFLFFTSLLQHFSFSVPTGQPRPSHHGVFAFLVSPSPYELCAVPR

[3] = Cytotoxicity against dog MDCK cells assessed as reduction in cell viability; format: toxicity, cell-based, Canis lupus familiaris
[4] = target: Hepatitis C virus NS5B RNA-dependent RNA polymerase (Hepatitis C virus) (UniProt Q8JXU8); assay: Inhibition of Hepatitis C virus NS5B polymerase at 100 uM relative to control; settings: Hepacivirus hominis
Sequence of Hepatitis C virus NS5B RNA-dependent RNA polymerase (Hepatitis C virus) (Q8JXU8 as listed by the source): as the sequence (Q8JXU8 whole entry) above

[5] = tested on: Human immunodeficiency virus 1; assay: Antiviral activity against wild type HIV-1 IIIB infected in human MT4 cells assessed as reduction in virus-induced cytopathicity by MTT assay; format: functional, organism-based; settings: Human immunodeficiency virus 1, IIIB
In short: (§1)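 MT-4 cells infected with wild-type HIV-1 IIIB, or with RES056 (K103N + Y181C double RT mutant) for the SI ratio line. Antiviral activity and cytotoxicity were both read by the tetrazolium (MTT) colorimetric method. […] SI was calculated as CC50/EC50.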

[6] = Selectivity index, ratio of CC50 for cytotoxicity against human MT4 cells assessed as reduction in cell viability to EC50 for antiviral activity against wild type HIV-1 IIIB infected in human MT4 cells; format: toxicity, cell-based; settings: read-out: Ratio CC50/EC50; in short: as §1
[7] = Selectivity index, ratio of CC50 for cytotoxicity against human MT4 cells assessed as reduction in cell viability to EC50 for antiviral activity against HIV-1 RES056 infected in human MT4 cells; format: toxicity, cell-based; settings: read-out: Ratio CC50/EC50; in short: as §1
[8] = tested on: Human immunodeficiency virus 1; assay: Antiviral activity against wild type HIV-1 infected in human HeLa cells assessed as reduction in viral growth; format: functional, organism-based; settings: Human immunodeficiency virus 1, HeLa
[9] = tested on: Human immunodeficiency virus 1; assay: Antiviral activity against HIV-1 harboring K103 N/Y181C double mutant infected in human HeLa cells assessed as reduction in viral growth; format: functional, organism-based; settings: Human immunodeficiency virus 1, HeLa
Human orthopneumovirus = assay: Antiviral activity against RSV A infected in human HEp-2 cells assessed as inhibition of virus-induced cytopathogenic effect; format: functional, organism-based; settings: human respiratory syncytial virus
[10] = Antiviral activity against RSV B infected in human HEp-2 cells assessed as inhibition of virus-induced cytopathogenic effect; format: functional, cell-based; settings: human respiratory syncytial virus
[11] = Cytotoxicity against human HeLa cells assessed as reduction in cell viability incubated for 48 hrs by cellTiter-glo assay; format: toxicity, cell-based
[12] = tested on: Human immunodeficiency virus 1; assay: Antiviral activity against HIV-1 harboring K103N/Y181C double mutant infected in human HeLa cells assessed as reduction in viral growth incubated for 48 hrs by bright-glo luciferase assay; format: functional, organism-based; settings: Human immunodeficiency virus 1, HeLa
[13] = tested on: Human immunodeficiency virus 1; assay: Antiviral activity against wild type HIV-1 infected in human HeLa cells assessed as reduction in viral growth incubated for 48 hrs by bright-glo luciferase assay; format: functional, organism-based; settings: Human immunodeficiency virus 1, HeLa
[14] = Selectivity index, ratio of CC50 for cytotoxicty against human Huh-7 cells to EC50 for antiviral activity against HCV infected in human Huh-7 cells assessed as reduction in viral infection; format: toxicity, cell-based; settings: read-out: Ratio CC50/EC50
Influenza A virus [15] = assay: Antiviral activity against influenza A H1N1 infected in MDCK cells assessed as reduction in viral replication by plaque reduction assay; format: functional, organism-based
[16] = Cytotoxicity against dog MDCK cells assessed as reduction in cell viability by MTT assay; format: toxicity, cell-based, Canis lupus familiaris
[17] = Selectivity index, ratio of CC50 for cytotoxicity against dog MDCK cells assessed as reduction in cell viability by MTT assay to EC50 for antiviral activity against influenza A H1N1 infected in MDCK cells assessed as reduction in viral replication by plaque reduction assay; format: toxicity, cell-based; settings: read-out: Ratio CC50/EC50
Influenza A virus [18] = assay: Antiviral activity against Influenza A virus H9N2 infected in MDCK cells assessed as inhibition of viral replication; format: functional, organism-based
[19] = Cytotoxicity against human MT4 cells assessed as reduction in cell viability; format: toxicity, cell-based; in short: as §1
[20] = tested on: Human immunodeficiency virus 1; assay: Antiviral activity against HIV-1 harboring reverse transcriptase K103N mutant infected in human MT4 cells assessed as reduction in virus-induced cytopathic effect; format: functional, organism-based; settings: Human immunodeficiency virus 1, MT4
[21] = tested on: Human immunodeficiency virus 1; assay: Antiviral activity against HIV-1 harboring reverse transcriptase E138K mutant infected in human MT4 cells assessed as reduction in virus-induced cytopathic effect; format: functional, organism-based; settings: Human immunodeficiency virus 1, MT4
[22] = tested on: Human immunodeficiency virus 1; assay: Antiviral activity against HIV-1 harboring reverse transcriptase Y181C mutant infected in human MT4 cells assessed as reduction in virus-induced cytopathic effect; format: functional, organism-based; settings: Human immunodeficiency virus 1, MT4
[23] = tested on: Human immunodeficiency virus 1; assay: Antiviral activity against HIV-1 harboring reverse transcriptase Y188L mutant infected in human MT4 cells assessed as reduction in virus-induced cytopathic effect; format: functional, organism-based; settings: Human immunodeficiency virus 1, MT4
[24] = tested on: Human immunodeficiency virus 1; assay: Antiviral activity against HIV-1 harboring reverse transcriptase F227L/V106A double mutant infected in human MT4 cells assessed as reduction in virus-induced cytopathic effect; format: functional, organism-based; settings: Human immunodeficiency virus 1, MT4
Hepatitis C virus = assay: Antiviral activity against HCV assessed as reduction in viral growth; format: functional, organism-based, Hepacivirus hominis
Huh-7 = assay: Anticancer activity against human Huh-7 cells measured after 72 hrs; format: functional, cell-based; settings: Huh-7, 72 h

## O=C(OCc1cn(-c2ccc([N+](=O)[O-])cc2)nn1)c1cnccn1
SARS-CoV-2
  IC50: 477 nM
[1]
  selectivity ratio: 10.3

## O=C(OCc1cn(-c2ccc(Cl)cc2)nn1)c1cnccn1
SARS-CoV-2
  IC50: 1150 nM
[1]
  selectivity ratio: 1.7

## CCC(C#N)(CC)c1ccc(CCC2(C3CCCC3)CC(O)=C(Cc3nc4nc(C)cc(C)n4n3)C(=O)O2)cc1F (stereo unspecified)
[2]
  IC50: 5 nM
CYP2D6
  IC50: > 6000 nM

## Cc1cc(C)n2nc(CC3=C(O)CC(CCc4ccc(C(C)(C)O)c(F)c4)(C4CCCC4)OC3=O)nc2n1 (stereo unspecified)
[2]
  IC50: 140 nM
CYP2D6
  IC50: > 6000 nM

## COc1ccc(C(=O)Nc2nc3n(n2)C(c2ccccc2)C=C(C)N3)cc1 (stereo unspecified)
[3]
  CC50: > 250000 nM

## CCCn1c(CC2(CC)OCCc3c2[nH]c2c(CC)cccc32)n[nH]c1=S (stereo unspecified)
[4]
  inhibition: 69%
[2]
  IC50: 26000 nM

## Cc1cc(C)c(Oc2cc(Nc3ccc(C#N)cc3)ncc2C(=O)NCc2cn(CC(=O)N3CCOCC3)nn2)c(C)c1
[5]
  EC50: 20 nM
[6]
  selectivity ratio: 9280
[7]
  selectivity ratio: 12

## Cc1ccc(NC(=O)CSc2nnc(C)n2-c2ccccc2)c(Br)c1
[8]
  EC50: 100 nM
[9]
  EC50: 1300 nM

## CCCCn1c(CC2(CC)OCCc3c2[nH]c2c(CC)cccc32)n[nH]c1=S (stereo unspecified)
[4]
  inhibition: 72.3%
[2]
  IC50: 25400 nM

## COc1cc(-c2noc(-c3nnn(-c4ccccc4Cl)c3C)n2)cc(OC)c1OC
Human orthopneumovirus
  EC50: 1000 nM
[10]
  EC50: 1000 nM

## CCc1cccc2c3c([nH]c12)C(CC)(Cc1n[nH]c(=S)n1CC)OCC3 (stereo unspecified)
[4]
  inhibition: 74.6%
[2]
  IC50: 21600 nM

## NS(=O)(=O)c1ccc(NC(=O)CSc2nnc(Br)n2-c2ccc(C3CC3)c3ccccc23)c(Cl)c1
[11]
  CC50 at 48 h: ≥ 3000 nM
[12]
  EC50: 0.23 nM
[13]
  EC50: 0.14 nM

## O=C(CC(=O)c1nnc[nH]1)c1ccc(OCc2ccc(F)cc2)cc1
[14]
  selectivity ratio: > 128

## O=C(OCc1cn(-c2ccccc2Cl)nn1)c1cnccn1
SARS-CoV-2
  IC50: 952 nM
[1]
  selectivity ratio: 3.7

## CCc1cc(CC[C@@]2(C3CCCC3)CC(O)=C(Cc3nc4nc(C)cc(C)n4n3)C(=O)O2)cc(CC)n1
[2]
  IC50: 12 nM

## NC(=O)c1nc(F)cnc1O
SARS-CoV-2
  IC50: 1380 nM
[1]
  selectivity ratio: 3.8

## Cc1cc(C)c(Oc2cc(Nc3ccc(C#N)cc3)ncc2C(=O)NCc2cn(CCC#N)nn2)c(C)c1
[6]
  selectivity ratio: 2040
[7]
  selectivity ratio: 17

## Cc1cc(C)c(Oc2cc(Nc3ccc(C#N)cc3)ncc2C(=O)NCc2cn(CC(=O)N3CCCC3)nn2)c(C)c1
[5]
  EC50: 20 nM
[6]
  selectivity ratio: 2100
[7]
  selectivity ratio: 41

## CCc1c(C)nc2nnc(-c3ccccc3Cl)n2c1O
Influenza A virus [15]
  EC50: 550 nM
[16]
  CC50: 125000 nM
[17]
  selectivity ratio: 227
Influenza A virus [18]
  EC50: 90 nM

## Cc1ccnc2c1NC(=O)c1cccnc1N2C1CC1 [NEVIRAPINE]
[19]
  CC50: > 15000 nM

## CC(C)Nc1cccnc1N1CCN(C(=O)c2cc3cc(NS(C)(=O)=O)ccc3[nH]2)CC1 [DELAVIRDINE]
[5]
  EC50: 38 nM
[6]
  selectivity ratio: 733
[20]
  EC50: 3000 nM
[21]
  EC50: 51 nM
[22]
  EC50: 2460 nM
[23]
  EC50: 840 nM
[24]
  EC50: 2270 nM

## C=CCn1c(CC2(CC)OCCc3c2[nH]c2c(CC)cccc32)n[nH]c1=S (stereo unspecified)
[4]
  inhibition: 58.2%
[2]
  IC50: 40300 nM

## CCc1cccc2c3c([nH]c12)C(CC)(Cc1n[nH]c(=S)n1Cc1ccccc1)OCC3 (stereo unspecified)
[4]
  inhibition: 3.78%

## CCc1cccc2c3c([nH]c12)C(CC)(Cc1n[nH]c(=S)n1C1CCCCC1)OCC3 (stereo unspecified)
[4]
  inhibition: 45.6%

## COc1ccccc1-n1cc(COC(=O)c2cnccn2)nn1
SARS-CoV-2
  IC50: 1080 nM
[1]
  selectivity ratio: 2.1

## O=C(OCc1cn(-c2ccc(F)cc2)nn1)c1cnccn1
SARS-CoV-2
  IC50: 12200 nM
[1]
  selectivity ratio: 0.3

## COc1ccc(-n2cc(COC(=O)c3cnccn3)nn2)cc1
SARS-CoV-2
  IC50: 120 nM
[1]
  selectivity ratio: 3.2

## CCc1cc(CCC2(C3CCCC3)CC(O)=C(Cc3nc4nc(C)cc(C)n4n3)C(=O)O2)cc(CC)n1 (stereo unspecified)
[2]
  IC50: 16 nM

## CCc1cc(CC[C@]2(C3CCCC3)CC(O)=C(Cc3nc4nc(C)cc(C)n4n3)C(=O)O2)cc(CC)n1 [FILIBUVIR]
[2]
  IC50: 7 nM

## CCc1cccc2c3c([nH]c12)C(CC)(Cc1n[nH]c(=S)n1-c1ccccc1)OCC3 (stereo unspecified)
[4]
  inhibition: 49.5%

## Cc1cc(C)n2nc(CC3=C(O)CC(CCc4ccc(C(C)(C)C#N)c(F)c4)(C4CCCC4)OC3=O)nc2n1 (stereo unspecified)
[2]
  IC50: 3 nM
Hepatitis C virus
  EC50: 15 nM

## CCc1cccc2c3c([nH]c12)C(CC)(Cc1n[nH]c(=S)n1C)OCC3 (stereo unspecified)
[4]
  inhibition: 78.9%
[2]
  IC50: 14800 nM
Huh-7
  EC50: 4290 nM
